Results published in ChEMBL document CHEMBL4038343, “Dual MET and SMO Negative Modulators Overcome Resistance to EGFR Inhibitors in Human Nonsmall Cell Lung Cancer” (J Med Chem, 2017).
Calls of active or inactive are those of the source. No cut-off for these calls is given here.

Experiments:
HCC827 [1] = assay: Effect on total MAPK levels in gefitinib resistant human HCC827 cells at 0.1 to 0.5 uM after 72 hrs by Western blotting method; type: ADME, cell-based; settings: hcc827, 72 h
Method in brief: (§1)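 HCC827-GR cells treated 72 h; lysates in RIPA or Tween-20 buffer, protein equalized by Bradford, Western blotting with antibodies to p-MAPK44/42 (Thr202/Tyr204), MAPK, p-AKT (Ser473), AKT, p-MET (Tyr1234/1235), MET, SMO, GLI1, α-tubulin; ECL detection; triplicate.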

HCC827 [2] = assay: Antitumor activity against gefitinib resistant human HCC827 cells xenografted in balb/c athymic nu/nu mouse assessed as decrease in tumor size at 20 mg/kg/day, po in presence of gefitinib; type: functional, organism-based
Method in brief: (§2)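 HCC827 s.c. xenografts (10^7 cells in Matrigel) in female balb/c nu/nu mice made gefitinib-resistant by 3-weekly escalating oral gefitinib (18.7–150 mg/kg/day); gefitinib then continued at its last maximal dose with oral compound at fixed daily dose; tumor volume by calipers (π/6 × larger × smaller²) and body weight on alternate days.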

HCC827 [3] = assay: Antitumor activity against gefitinib resistant human HCC827 cells xenografted in balb/c athymic nu/nu mouse assessed as decrease in tumor size at 20 mg/kg/day, po in presence of gefitinib
[4] = tested on: Protein smoothened (Homo sapiens), Q99835 [V404M]; assay: Inhibition of SMO V404M mutant in gefitinib resistant human HCC827 cells assessed as decrease in GLI1 activity at 2 to 60 uM in presence of SMO agonist SAG by GLI1 luciferase reporter assay
Chain of Protein smoothened (Homo sapiens), Q99835 [V404M] (Q99835 whole entry V404M): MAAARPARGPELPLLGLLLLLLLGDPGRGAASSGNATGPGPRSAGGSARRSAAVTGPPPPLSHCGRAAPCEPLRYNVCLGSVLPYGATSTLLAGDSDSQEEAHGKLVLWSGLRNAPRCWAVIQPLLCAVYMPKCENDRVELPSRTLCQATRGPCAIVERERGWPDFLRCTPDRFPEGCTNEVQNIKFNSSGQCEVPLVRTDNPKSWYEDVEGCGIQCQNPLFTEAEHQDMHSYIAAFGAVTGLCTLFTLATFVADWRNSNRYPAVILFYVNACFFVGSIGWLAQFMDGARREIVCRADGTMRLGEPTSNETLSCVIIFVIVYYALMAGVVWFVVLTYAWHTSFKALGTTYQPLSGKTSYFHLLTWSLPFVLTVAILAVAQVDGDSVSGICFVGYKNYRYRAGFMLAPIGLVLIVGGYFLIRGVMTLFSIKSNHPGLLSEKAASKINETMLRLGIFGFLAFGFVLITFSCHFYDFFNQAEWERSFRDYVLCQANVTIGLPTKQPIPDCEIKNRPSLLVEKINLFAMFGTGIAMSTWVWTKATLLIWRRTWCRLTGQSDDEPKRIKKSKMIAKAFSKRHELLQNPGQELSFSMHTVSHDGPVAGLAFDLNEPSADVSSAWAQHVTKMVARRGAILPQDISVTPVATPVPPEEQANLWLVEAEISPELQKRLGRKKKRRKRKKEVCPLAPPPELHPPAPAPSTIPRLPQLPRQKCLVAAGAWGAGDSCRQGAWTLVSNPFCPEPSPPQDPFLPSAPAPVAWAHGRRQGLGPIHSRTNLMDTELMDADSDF
Method in brief: (§3)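 HCC827-GR cells seeded serum-free, cotransfected at 50% confluence with GLI1-firefly luciferase reporter plus pRL-TK Renilla (Lipofectamine 2000, triplicate); after 8 h medium switched to compound, with or without 100 nM SAG; about 48 h post-transfection dual-luciferase read; firefly normalized to Renilla as fold over control; three independent experiments.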

[5] = tested on: Protein smoothened (Homo sapiens), Q99835 [V404M]; assay: Inhibition of SMO V404M mutant in gefitinib resistant human HCC827 cells assessed as decrease in GLI1 activity by GLI1 luciferase reporter assay; method in brief: as §3
[6] = tested on: Protein smoothened (Homo sapiens), Q99835 [V404M]; assay: Inhibition of SMO V404M mutant in gefitinib resistant human HCC827 cells assessed as decrease in GLI1 activity at 60 uM by GLI1 luciferase reporter assay relative to control; method in brief: as §3
Protein smoothened [7] = target: Protein smoothened (Homo sapiens, UniProt Q99835); assay: Displacement of [3H]-cyclopamine from human wild-type SMO receptor expressed in HEK293T cell membranes by liquid scintillation spectrometry; parameters: species or system HEK-293T
Chain of Protein smoothened (Homo sapiens, UniProt Q99835) (Q99835 whole entry): as the sequence (Q99835 whole entry V404M) above, with M404V counted along it

HCC827 [8] = assay: Induction of apoptosis in gefitinib resistant human HCC827 cells at 0.01 to 1 uM after 72 hrs by annexin V-FITC-propidium iodide staining-based flow cytometry method relative to control; type: functional, cell-based
Method in brief: (§4)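 HCC827-GR cells treated 72 h, trypsinized, resuspended at 1 × 10^6/mL in binding buffer, stained 30 min at RT in dark with annexin V-FITC and propidium iodide; FACSCalibur flow cytometry (488 nm excitation; 530 nm FITC, 670 nm PI); mean of three wells from a representative experiment.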

Protein smoothened [9] = target: Protein smoothened (Homo sapiens, UniProt Q99835, V404M); assay: Displacement of [3H]-cyclopamine from SMO V404M mutant in gefitinib resistant human HCC827 cells by scintillation counting
Chain of Protein smoothened (Homo sapiens, UniProt Q99835, V404M) (Q99835 28-787 V404M limits assumed): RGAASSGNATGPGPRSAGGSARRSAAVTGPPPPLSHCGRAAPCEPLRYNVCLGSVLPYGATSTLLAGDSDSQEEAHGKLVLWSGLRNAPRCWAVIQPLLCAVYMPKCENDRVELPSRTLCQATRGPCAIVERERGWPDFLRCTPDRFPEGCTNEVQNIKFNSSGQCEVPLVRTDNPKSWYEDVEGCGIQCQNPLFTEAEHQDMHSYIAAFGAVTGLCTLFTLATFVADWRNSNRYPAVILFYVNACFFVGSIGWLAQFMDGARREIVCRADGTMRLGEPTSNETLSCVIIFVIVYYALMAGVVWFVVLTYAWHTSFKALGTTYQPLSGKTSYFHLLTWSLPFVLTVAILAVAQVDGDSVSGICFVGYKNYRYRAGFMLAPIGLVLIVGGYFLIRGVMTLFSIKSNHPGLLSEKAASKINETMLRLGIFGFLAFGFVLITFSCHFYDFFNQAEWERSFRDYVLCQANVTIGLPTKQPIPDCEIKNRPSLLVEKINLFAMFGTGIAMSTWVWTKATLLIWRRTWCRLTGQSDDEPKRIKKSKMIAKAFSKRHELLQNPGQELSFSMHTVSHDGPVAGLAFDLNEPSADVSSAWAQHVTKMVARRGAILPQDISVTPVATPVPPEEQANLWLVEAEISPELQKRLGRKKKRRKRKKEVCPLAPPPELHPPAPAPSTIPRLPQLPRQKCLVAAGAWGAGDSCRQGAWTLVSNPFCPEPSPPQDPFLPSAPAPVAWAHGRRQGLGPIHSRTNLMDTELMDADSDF

HCC827 [10] = assay: Antiproliferative activity against gefitinib resistant EGFR-mutated human HCC827 cells after 72 hrs by MTT assay; type: functional, cell-based; settings: for IC50: HCC827, 72 h
HCC827 [11] = assay: Antitumor activity against gefitinib resistant human HCC827 cells xenografted in balb/c athymic nu/nu mouse assessed as decrease in tumor size at 20 mg/kg/day, po; type: functional, organism-based
Method in brief: (§5)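 Female balb/c nu/nu mice, 4–6 weeks old, given 10^7 HCC827 cells s.c. in 1:1 Matrigel/medium; at 150 mm3 tumors, 3-weekly escalating oral gefitinib (18.7 to 150 mg/kg/day) over 4 months until resistance (>25% regrowth from maximal reduction); then randomized to oral test agent at fixed daily dose; tumor volume (π/6 × larger × smaller²) every other day.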

HCC827 [12] = assay: Downregulation of SMO expression in gefitinib resistant human HCC827 cells at 0.1 to 0.5 uM after 72 hrs by Western blotting method; type: functional, cell-based; method in brief: as §1
HCC827 [13] = assay: Effect on total AKT levels in gefitinib resistant human HCC827 cells at 0.1 to 0.5 uM after 72 hrs by Western blotting method; type: ADME, cell-based; settings: hcc827, 72 h; method in brief: as §1
[14] = tested on: Protein smoothened (Homo sapiens), Q99835 [V404M]; assay: Inhibition of SMO V404M mutant in gefitinib resistant human HCC827 cells assessed as decrease in GLI1 activity at 2 uM by GLI1 luciferase reporter assay relative to control; method in brief: as §3
[15] = tested on: Protein smoothened (Homo sapiens), Q99835 [V404M]; assay: Displacement of [3H]-cyclopamine from SMO V404M mutant in gefitinib resistant human HCC827 cells at 10 uM by scintillation counting
[16] = target: Hepatocyte growth factor receptor (Homo sapiens) (UniProt P08581); assay: Inhibition of MET in gefitinib resistant human HCC827 cells assessed as decrease in AKT phosphorylation at Ser473 at 0.05 to 0.1 uM after 72 hrs by Western blotting method; method in brief: as §1
Chain of Hepatocyte growth factor receptor (Homo sapiens) (P08581 whole entry): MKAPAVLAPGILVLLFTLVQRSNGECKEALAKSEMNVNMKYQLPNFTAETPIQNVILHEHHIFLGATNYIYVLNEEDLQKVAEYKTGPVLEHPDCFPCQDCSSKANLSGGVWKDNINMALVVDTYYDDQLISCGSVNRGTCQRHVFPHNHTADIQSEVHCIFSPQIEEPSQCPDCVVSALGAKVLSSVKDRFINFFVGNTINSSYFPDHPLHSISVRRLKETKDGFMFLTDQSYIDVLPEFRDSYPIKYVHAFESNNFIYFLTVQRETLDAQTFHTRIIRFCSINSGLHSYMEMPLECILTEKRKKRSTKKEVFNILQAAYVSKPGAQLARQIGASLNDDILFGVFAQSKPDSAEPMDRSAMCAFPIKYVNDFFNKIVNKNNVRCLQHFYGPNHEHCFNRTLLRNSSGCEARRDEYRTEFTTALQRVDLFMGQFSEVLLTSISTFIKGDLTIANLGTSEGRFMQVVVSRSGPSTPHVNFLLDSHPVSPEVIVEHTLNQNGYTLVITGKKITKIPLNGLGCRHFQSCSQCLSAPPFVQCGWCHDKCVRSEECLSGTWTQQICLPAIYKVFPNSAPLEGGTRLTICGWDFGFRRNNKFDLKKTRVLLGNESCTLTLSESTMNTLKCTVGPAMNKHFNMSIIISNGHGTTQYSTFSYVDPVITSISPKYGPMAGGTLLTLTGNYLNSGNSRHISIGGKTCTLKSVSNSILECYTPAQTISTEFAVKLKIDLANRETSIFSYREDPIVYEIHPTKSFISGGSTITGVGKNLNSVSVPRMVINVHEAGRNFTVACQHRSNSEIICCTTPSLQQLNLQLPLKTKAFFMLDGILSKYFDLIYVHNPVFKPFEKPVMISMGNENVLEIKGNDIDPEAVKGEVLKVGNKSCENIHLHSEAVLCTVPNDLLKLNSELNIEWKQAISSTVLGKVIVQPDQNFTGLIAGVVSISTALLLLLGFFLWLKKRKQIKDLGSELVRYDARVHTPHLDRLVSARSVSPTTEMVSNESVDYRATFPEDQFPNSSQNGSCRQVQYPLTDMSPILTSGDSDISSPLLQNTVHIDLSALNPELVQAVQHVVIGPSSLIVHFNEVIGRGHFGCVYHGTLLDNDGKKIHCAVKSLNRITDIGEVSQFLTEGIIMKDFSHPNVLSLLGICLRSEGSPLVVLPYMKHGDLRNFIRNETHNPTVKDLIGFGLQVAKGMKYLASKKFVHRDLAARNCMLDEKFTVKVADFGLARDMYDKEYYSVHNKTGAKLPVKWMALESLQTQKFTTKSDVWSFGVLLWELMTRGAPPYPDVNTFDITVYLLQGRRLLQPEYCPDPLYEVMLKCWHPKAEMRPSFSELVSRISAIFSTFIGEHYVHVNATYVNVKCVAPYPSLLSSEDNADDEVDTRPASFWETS

HCC827 [17] = assay: Effect on total AKT levels in gefitinib resistant human HCC827 cells at 0.05 to 0.1 uM after 72 hrs by Western blotting method; type: ADME, cell-based; settings: hcc827, 72 h; method in brief: as §1
HCC827 [18] = assay: Effect on total MAPK levels in gefitinib resistant human HCC827 cells at 0.05 to 0.1 uM after 72 hrs by Western blotting method; type: ADME, cell-based; settings: hcc827, 72 h; method in brief: as §1
HCC827 [19] = assay: Induction of apoptosis in gefitinib resistant human HCC827 cells at 0.5 uM after 72 hrs by annexin V-FITC-propidium iodide staining-based flow cytometry method relative to control; type: functional; method in brief: as §4
[20] = target: Hepatocyte growth factor receptor (Homo sapiens) (UniProt P08581); assay: Inhibition of MET in gefitinib resistant human HCC827 cells assessed as decrease in MAPK44/42 phosphorylation at Thr202/Tyr204 at 0.05 to 0.1 uM after 72 hrs by Western blotting method; method in brief: as §1
HCC827 [21] = assay: Induction of apoptosis in gefitinib resistant human HCC827 cells at 0.1 uM after 72 hrs by annexin V-FITC-propidium iodide staining-based flow cytometry method relative to control; type: functional; method in brief: as §4
HCC827 [22] = assay: Downregulation of SMO expression in gefitinib resistant human HCC827 cells at 0.05 to 0.1 uM after 72 hrs by Western blotting method; type: functional, cell-based; method in brief: as §1
HCC827 [23] = assay: Antitumor activity against gefitinib resistant human HCC827 cells xenografted in balb/c athymic nu/nu mouse assessed as decrease in tumor size at 15 mg/kg/day, po; type: functional, organism-based; method in brief: as §5
[24] = target: Hepatocyte growth factor receptor (Homo sapiens) (UniProt P08581); assay: Inhibition of MET phosphorylation at Tyr1234/1235 in gefitinib resistant human HCC827 cells at 0.05 to 0.1 uM after 72 hrs by Western blotting method; method in brief: as §1
Homo sapiens = species on record: Homo sapiens; assay: Inhibition of MET/SMO V404M mutant in gefitinib resistant human HCC827 cells assessed as decrease in vimentin expression at 0.05 to 0.1 uM after 72 hrs by Western blotting method
HCC827 [25] = assay: Antitumor activity against gefitinib resistant human HCC827 cells xenografted in balb/c athymic nu/nu mouse assessed as decrease in tumor size at 15 mg/kg/day, po in presence of gefitinib; type: functional, organism-based; method in brief: as §2
HCC827 [26] = assay: Antitumor activity against gefitinib resistant human HCC827 cells xenografted in balb/c athymic nu/nu mouse assessed as decrease in tumor size at 15 mg/kg/day, po in presence of gefitinib
[27] = Plasma concentration in balb/c athymic nu/nu mouse at 20 mg/kg, po measured after 5 hrs; type: ADME, organism-based

| Structure (SMILES) | inhibition [4] | inhibition [5] | inhibition [6] | Ki (Protein smoothened [9]) | inhibition [14] | inhibition [15] | also measured |
| --- | --- | --- | --- | --- | --- | --- | --- |
| COc1cc2c(Oc3ccc(NC(=O)C4(C(=O)Nc5ccc(F)cc5)CC4)cc3F)ccnc2cc1OCCCN1CCOCC1 [FORETINIB] | inactive | Dose-dependent effect | 10 to 100% | 66.8 nM | 25 to 50% |  | Activity (HCC827 [1]): Non-Toxic; Activity (HCC827 [2]): Active; Activity (HCC827 [3]): Active; Ki (Protein smoothened [7]): 59.7 nM; Activity (HCC827 [8]): Active; Activity (HCC827 [10]): Dose-dependent effect; IC50 (HCC827 [10]): 500 nM; Activity (HCC827 [11]): Active; Activity (HCC827 [12]): Active; Activity (HCC827 [13]): Non-Toxic |
| CC(C)(O)CC(=O)NCCn1ccc2ncnc(Nc3ccc(Oc4cccc(C(F)(F)F)c4)c(Cl)c3)c21 |  |  |  |  |  | inactive |  |
| CSc1cccc(Nc2ncc3cc(-c4c(Cl)cccc4Cl)c(=O)n(C)c3n2)c1 | inactive | Dose-dependent effect | 10 to 100% | 46.2 nM | 25 to 50% |  |  |
| O=C(CCCCCC(=O)N/N=C/c1cc2c(cc1[N+](=O)[O-])OCO2)N/N=C/c1cc2c(cc1[N+](=O)[O-])OCO2 |  |  |  |  |  | inactive |  |
| CCN1CCN(c2ccc(Nc3cc(N(C)C(=O)Nc4c(Cl)c(OC)cc(OC)c4Cl)ncn3)cc2)CC1 [INFIGRATINIB] | inactive | Dose-dependent effect | 10 to 100% | 46.5 nM | 25 to 50% |  |  |
| COc1cc2ncnc(Oc3cccc(NC(=O)Nc4cc(C(C)(C)C(F)(F)F)on4)c3)c2cc1OC [CEP-32496] | inactive | Dose-dependent effect | 10 to 100% | 188 nM | 25 to 50% |  |  |
| Cn1cnc(-c2cc3nccc(Oc4ccc(NC(=S)NC(=O)Cc5ccccc5)cc4F)c3s2)c1 | inactive | Dose-dependent effect | 10 to 100% | 53.1 nM | 25 to 50% |  | inhibition [16]: Active; Activity (HCC827 [17]): Non-Toxic; Activity (HCC827 [18]): Non-Toxic; Activity (HCC827 [19]): 84%; inhibition [20]: Active; Activity (HCC827 [21]): 62%; Ki (Protein smoothened [7]): 41.7 nM; Activity (HCC827 [10]): Dose-dependent effect; IC50 (HCC827 [10]): 80 nM; Activity (HCC827 [22]): Active; Activity (HCC827 [23]): Active; inhibition [24]: Active; inhibition (Homo sapiens): Active; Activity (HCC827 [25]): Active; Activity (HCC827 [26]): Active; concentration at 5 h [27]: 800 nM |

Now from value to compound, other results behind:

| inhibition [4] | inhibition [5] | inhibition [6] | Ki (Protein smoothened [9]) | inhibition [14] | inhibition [15] | Structure (SMILES) | also measured |
| --- | --- | --- | --- | --- | --- | --- | --- |
| inactive | Dose-dependent effect | 10 to 100% | 168 nM | 25 to 50% |  | O=C(NNC(=O)c1ccc([N+](=O)[O-])cc1)C(=O)c1c[nH]c2ccccc12 |  |
| inactive | Dose-dependent effect | 10 to 100% | 87.6 nM | 25 to 50% |  | Cc1ccc(F)c(NC(=O)Nc2ccc(-c3cccc4[nH]nc(N)c34)cc2)c1 [LINIFANIB] |  |
|  |  |  |  |  | inactive | CCOc1ccn(-c2ccc(F)cc2)c(=O)c1C(=O)Nc1ccc(Oc2ccnc(N)c2Cl)c(F)c1 |  |
|  |  |  |  |  | inactive | Cc1cccc(C(=O)Nc2ccc(C(=O)NNC3C(=O)Nc4ccccc43)cc2)c1 (stereo not given) |  |
| inactive | Dose-dependent effect | 10 to 100% | 50.4 nM | 25 to 50% |  | Cc1ccc(NC(=O)CN2C(=O)/C(=N/NC(=O)c3cc(Br)ccc3O)c3ccccc32)cc1 |  |
